Published values gathered from unrelated publications.
EEF2K: Eukaryotic elongation factor 2 kinase (EEF2K, Homo sapiens, UniProt O00418)
USP7: Ubiquitin carboxyl-terminal hydrolase 7 (USP7, Homo sapiens, UniProt Q93009)
MMP1: Interstitial collagenase (MMP1, Homo sapiens, UniProt P03956)
CASP9: Caspase-9 (CASP9, Homo sapiens, UniProt P55211)

Cn1cc(-c2cc(F)cc(N3CCn4c(cc5c4CCCC5)C3=O)c2CO)cc(Nc2ccc(N3CCN(C4COC4)CC3)cn2)c1=O  inhibition (EEF2K; enzyme activity, inhibitor; 0.1 µM): 4%
CCN(CC)CCCC[C@H](NC(=O)[C@H](CC(C)C)NC(=O)[C@H](C)NC(=O)[C@H](Cc1ccccc1)NC(=O)c1ccc(C(C)(C)C)cc1)C(=O)N[C@@H](CO)C(=O)OC  inhibition (C-C chemokine receptor type 1 (CCR1, Homo sapiens, UniProt P32246); ligand displacement, radioligand; 10 µM): 7%
C#Cc1n[nH]c2c(-c3cn([C@@H](C)c4ccccc4)c(=O)[nH]c3=O)cc(F)cc12  inhibition (EEF2K; enzyme activity, inhibitor; 0.1 µM): 2.3%
Cc1ncc(C)n2nc(/C=C/c3nc(N4CCCC4)cc(N4CCOCC4)n3)nc12  inhibition (High affinity choline transporter 1 (SLC5A7, Homo sapiens, UniProt Q9GZV3); ligand displacement; 10 µM): 14%
CN(C)C(=O)COC(=O)Cc1ccc(OC(=O)c2ccc(NC(=N)N)cc2)cc1  inhibition (USP7; enzyme activity, inhibitor; 10 µM): 0%
c1ccc(C(NCCNC(c2ccccc2)c2ccccc2)c2ccccc2)cc1  inhibition (MMP1; enzyme activity, inhibitor; 10 µM): -10%
COc1cc(Nc2ncc(F)c(Nc3ccc4c(n3)NC(=O)C(C)(C)O4)n2)cc(OC)c1OC  inhibition (TRAF2 and NCK-interacting protein kinase (TNIK, Homo sapiens, UniProt Q9UKE5); binding; 10 µM): 56%
CCOC(=O)c1ccc(OC(=O)CCCCCNC(=N)N)cc1  inhibition (CASP9; enzyme activity, inhibitor; 10 µM): 7%
C#Cc1n[nH]c2c(-c3cn(C(C)c4ccccn4)c(=O)[nH]c3=O)cc(F)cc12 (stereo not shown)  inhibition (TGF-beta receptor type-1 (TGFBR1, Homo sapiens, UniProt P36897); enzyme activity, inhibitor; 1 µM): 25.2%
O=C(Nc1cccnn1)N1CCN([C@@H]2CCOc3cc(C(F)(F)F)ccc32)CC1  inhibition (Alpha-1B adrenergic receptor (ADRA1B, Homo sapiens, UniProt P35368); cell-free assay; 20 µM): 5%
COc1ccc(S(=O)(=O)N(CC(=O)NO)CC(C)C)cc1  inhibition (MMP1; enzyme activity, inhibitor; 1 µM): 26%
COc1ccc(S(=O)(=O)N2CCCCC2)cc1C  inhibition (Corticotropin-releasing factor receptor 1 (CRHR1, Homo sapiens, UniProt P34998); ligand displacement, radioligand; 10 µM): < 30%
N=C(N)c1ccc2cc(OC(=O)c3ccc(N=C(N)N)cc3)ccc2c1  inhibition (USP7; enzyme activity, inhibitor; 10 µM): 0%
CCOC(=O)N1C[C@H]2C[C@@H]1C[C@@H]2c1ccc(-c2cc(C(=O)OCC(=O)N(C)C)cc3cc(-c4ccc(C(F)(F)F)cc4)ccc23)cc1  inhibition (P2Y purinoceptor 14 (P2RY14, Homo sapiens, UniProt Q15391); cell-free assay, inhibitor; 10 µM): 12.2%
Cn1cc(-c2cccc(N3CCc4c(sc5c4CC(C)(C)C5)C3=O)c2CO)cc(Nc2ccncn2)c1=O  inhibition (EEF2K; enzyme activity, inhibitor; 1 µM): 2%
COC(=O)CC[C@H](NC(=O)[C@H](CC(C)C)NC(=O)OCc1ccccc1)C(=O)N[C@@H](Cc1cnc[nH]1)C(=O)N[C@@H](CC(=O)OC)C(=O)CF  inhibition (CASP9; enzyme activity, inhibitor; 10 µM): 86%
